For series [1], the system named is L929. The experiment in a line: (§1) Selectivity index, ratio of CC50 for mouse L929 cells to IC50 for Leishmania infantum MHOM/ES/2007/DP532JFJ. It is filed as functional.
Series [2] has as its system L929. The experiment in a line: (§2) Selectivity index, ratio of CC50 for mouse L929 cells to IC50 for Leishmania donovani MHOM/IN/00/LEM138. It is filed as functional.
The test system of series [3] is Leishmania infantum. The experiment in a line: Antileishmanial activity against Leishmania infantum promastigotes infected in ICR (CD1) mouse assessed as parasite load in spleen at 104 mg Sb'v/kg, ip dosed daily starting 28 days after infection for 14 days by real-time PCR. It is filed as functional, organism-based. Background: Real-time PCR tracks product formation cycle by cycle.

Series [4] deals with Leishmania infantum. The experiment in a line: Antileishmanial activity against Leishmania infantum promastigotes infected in ICR (CD1) mouse assessed as parasite load in liver at 104 mg Sb'v/kg, ip dosed daily starting 28 days after infection for 14 days by real-time PCR. The format is functional, organism-based.
For series [5], the system named is Leishmania infantum. The experiment in a line: Antileishmanial activity against Leishmania infantum promastigotes infected in ICR (CD1) mouse assessed as reduction in parasite load in liver at 104 mg Sb'v/kg, ip dosed daily starting 28 days after infection for 14 days by real-time PCR relative to control. It is filed as functional, organism-based.
The test system of series [6] is Leishmania infantum. The experiment in a line: Antileishmanial activity against Leishmania infantum promastigotes infected in ICR (CD1) mouse assessed as reduction in parasite load in spleen at 104 mg Sb'v/kg, ip treated 28 days after infection for 14 days by real-time PCR relative to control. It is filed as functional, organism-based.
In series [7] the test system is Leishmania infantum. The experiment in a line: Antileishmanial activity against Leishmania infantum MHOM/ES/2007/DP532JFJ infected in mouse BMDM cells assessed as reduction in intracellular amastigotes after 48 hrs. The format is functional, organism-based. In outline: (§3)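 Bone-marrow-derived macrophages from ICR (CD-1) mice, differentiated with L929-conditioned medium, plated 4 × 10^6 per well on coverslips and allowed to adhere 1 day. Infected with stationary-phase promastigotes at 10:1 parasite/macrophage, then exposed to 25–1000 μM for 48 h (0.5% DMSO). Giemsa-stained, infection percentage counted by microscopy. IC50 from linear regression of infection reduction; at least triplicate.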

The test system of series [8] is Leishmania donovani. The experiment in a line: Antileishmanial activity against Leishmania donovani MHOM/IN/00/LEM138 infected in mouse BMDM cells assessed as reduction in intracellular amastigotes after 48 hrs. The format is functional, organism-based. An outline of the steps:
as §3

In series [9] the test system is L929. The experiment in a line: (§4) Cytotoxicity against mouse L929 cells after 72 hrs by trypan blue assay. The format is cell-based. The following applies: l929, 72 h. An outline of the steps: (§5)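 L929 fibroblasts were plated at 5 × 10^4/well in RPMI-1640 with 10% FBS at 37 °C, 5% CO2. They were exposed to 25–1000 μM compound, with diluent controls, for 72 h. Cells were mixed 1:1 with 0.4% trypan blue and live and dead cells counted in a hemocytometer. Survival was expressed relative to controls and CC50 approximated.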

Series [10] in a line: as §4. The format is cell-based. Particulars: L929 cells. In outline:
as §5

Series [11] in a line: as §1. The format is functional.
A short description of series [12]: as §2. The format is functional.
Series [13] is described as follows: Toxicity in po dosed rat. It is filed as organism-based. Particulars: in vivo.
Series [14] in a line: Cytotoxicity against human skin fibroblast cells. The format is cell-based.
The subject of series [15] is Leishmania infantum. The experiment in a line: Antileishmanial activity against Leishmania infantum MHOM/ES/2007/DP532JFJ infected in mouse BMDM cells assessed as reduction in infection at 150 uM after 48 hrs. It is filed as functional. An outline of the steps: (§6)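 Mouse bone-marrow macrophages were differentiated with L929-conditioned medium and plated with coverslips. They were infected with stationary-phase promastigotes at a 10:1 parasite:macrophage ratio. Compound (25–1000 μM, 0.5% DMSO) was added for 48 h, at least in triplicate. Cells were Giemsa-stained and the percentage infected (≥1 amastigote) was counted by microscopy. Reduction was calculated relative to untreated or diluent wells.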

Series [16] relates to Leishmania donovani. The experiment in a line: Antileishmanial activity against Leishmania donovani MHOM/IN/00/LEM138 infected in mouse BMDM cells assessed as reduction in infection at 150 uM after 48 hrs. The following applies: MHOM/IN/00/LEM138, BMDM. The format is functional. An outline of the steps:
as §6

Series [17] concerns Leishmania infantum. The experiment in a line: Antileishmanial activity against Leishmania infantum promastigotes. It is filed as functional, organism-based.
Series [18] can be described thus: Cytotoxicity against mouse L929 cells assessed as survival rate at 25 to 250 uM after 72 hrs by trypan blue assay. It is filed as cell-based. The following applies: read-out: Survival. In outline: (§7)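 Trypan Blue exclusion assay. BMDM (4 × 10^5/well) or L929 fibroblasts (5 × 10^4/well) incubated 72 h with 25–1000 μM compound, with DMSO diluent controls. Cells then mixed 1:1 with 0.4% Trypan Blue and live and dead cells counted in a hemocytometer. Survival ratio calculated against controls at each concentration.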

Series [19] is described as follows: Cytotoxicity against mouse L929 cells assessed as survival rate at 500 uM after 72 hrs by trypan blue assay. The format is cell-based. The following applies: read-out: Survival. In outline: as §7
The nature of series [20]: Cytotoxicity against mouse L929 cells assessed as survival rate at 1000 uM after 72 hrs by trypan blue assay. It is filed as cell-based. Particulars: read-out: Survival. In outline: as §7
In series [21] the test system is Mus musculus. The experiment in a line: Toxicity in ICR (CD1) mouse assessed as histological changes at 200 mg/kg, po. The format is organism-based. Particulars: in vivo. In outline:
(§8)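 Mice were given daily oral doses of 50, 200 or 1000 mg/kg in olive oil for 14 days, alongside a noninfected healthy reference group. Animals were weighed weekly and checked for stress, pain, cutaneous signs and diarrhea. After sacrifice, spleen and liver were weighed, plasma biochemical and enzymatic values were assessed, and tissue sections were examined by light microscopy.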

Series [22] relates to Mus musculus. The experiment in a line: Toxicity in ICR (CD1) mouse at 1000 mg/kg, po. It is filed as organism-based. The following applies: in vivo. In outline:
as §8

Series [23] relates to Leishmania infantum. The experiment in a line: Antileishmanial activity against Leishmania infantum promastigotes infected in ICR (CD1) mouse assessed as reduction in parasite load in spleen at 200 mg/kg, po dosed daily starting 28 days after infection for 14 days by real-time PCR co-treated with 104 mg Sb'v/kg/day, ip meglumine antimoniate for 14 days. It is filed as functional, organism-based. In outline:
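Female 4–6-week-old Balb/c mice received 10^7 stationary-phase L. infantum promastigotes ip, in groups of seven. From day 28 they were dosed orally each day for 14 days in olive oil; meglumine antimoniate 104 mg SbV/kg was given ip. Spleen and liver load was measured by L. infantum-specific qPCR in triplicate against a calibration curve, as parasites/mg, and reduction was taken versus untreated mice.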

A short description of series [24]: Cytotoxicity against ICR(CD1) BMDM assessed as survival rate at 25 to 250 uM after 72 hrs by trypan blue assay. Particulars: mouse. An outline of the steps: as §7
A further series relates to Leishmania amazonensis. The experiment in a line: Antileishmanial activity against Leishmania amazonensis MHOM/BR/76/MA-76 intracellular amastigotes infected in BALB/c mouse peritoneal macrophages incubated for 24 hrs by Giemsa staining based light microscopy. It is filed as functional, organism-based. The following applies: MHOM/BR/76/MA-76, 24 h.
A short description of series [25]: Cytotoxicity against mouse J774.G8 cells assessed as reduction in cell viability incubated for 24 hrs by MTT assay. The format is cell-based. On the technique in general: Tetrazolium assays rely on reduction of a dye to a coloured formazan, in cell work by metabolically active cells.
Series [26] concerns Mus musculus. The experiment in a line: Toxicity in Balb/c mouse assessed as histological changes at 50 mg/kg, po. Particulars: in vivo.
Series [27] relates to Mus musculus. The experiment in a line: Toxicity in Balb/c mouse assessed as changes in plasma enzymatic changes at 50 and 200 mg/kg, po. Particulars: in vivo.
Series [28] deals with Mus musculus. The experiment in a line: Toxicity in Balb/c mouse assessed as changes in plasma biochemical changes at 50 and 200 mg/kg, po. Particulars: in vivo.
The test system of series [29] is Leishmania infantum. The experiment in a line: Antileishmanial activity against Leishmania infantum promastigotes infected in Balb/c mouse assessed as parasite load in liver at 200 mg/kg, po dosed daily starting 28 days after infection for 14 days by real-time PCR.
Series [30] concerns Leishmania infantum. The experiment in a line: Antileishmanial activity against Leishmania infantum promastigotes infected in Balb/c mouse assessed as parasite load in spleen at 200 mg/kg, po dosed daily starting 28 days after infection for 14 days by real-time PCR.
Series [31] concerns Leishmania infantum. The experiment in a line: Antileishmanial activity against Leishmania infantum promastigotes infected in Balb/c mouse assessed as reduction parasite load in liver at 50 mg/kg, po dosed daily starting 28 days after infection for 14 days by real-time PCR relative to control.
The test system of series [32] is Leishmania infantum. The experiment in a line: Antileishmanial activity against Leishmania infantum promastigotes infected in Balb/c mouse assessed as reduction parasite load in spleen at 50 mg/kg, po dosed daily starting 28 days after infection for 14 days by real-time PCR relative to control.
The mark [33] stands for this setting: Leishmania infantum, MHOM/ES/2007/DP532JFJ, BMDM, 48 h.
The mark [34] stands for this setting: Leishmania donovani, MHOM/IN/00/LEM138, BMDM, 48 h.

The source made the active and inactive calls. The calls are words filed in the database; no cut-off is given here. Where only a bound is given, the exact number is not on record here.

A word on the inhibition: it is the change of the read-out against control, counted positive when it falls. On to “MEGLUMINE ANTIMONATE [listing 1 of 2 here]”, for which the Ratio CC50/IC50 in the series on L929 [1] was 2; with L929 [2], 3. Besides, the inhibition result in the series with Leishmania infantum [3] and in the series on Leishmania infantum [4] was “Active” in each case. Moreover, the outcome in the series on Leishmania infantum [5] was Active. In the series on Leishmania infantum [6], the inhibition entry is “inactive”.
One may read the IC50 as the midpoint of a concentration-inhibition curve. For orientation: CC50 means the concentration at which the toxic effect on the cells reaches its halfway point. Regarding “MEGLUMINE ANTIMONATE [listing 2 of 2 here]”, the IC50 in the series on Leishmania infantum [7] (bmdm) was determined as 144 µM; in the series with Leishmania donovani [8] (bmdm) it was 96.4 µM. In the series on L929 [9], this compound had a CC50 of 273 µM.
As usually defined, the LD50 is the dose expected to kill half of the subjects tested. Low readings indicate greater toxicity, high ones lower toxicity. In the case of `CC(C)=CCC[C@@](C)(O)[C@@H]1CC=C(C)CC1`, the IC50 came out at 56.9 µM with Leishmania infantum [7] (setting [33]), 39.4 µM in the series on Leishmania donovani [8] (setting [34]), 49 µM in the series on Leishmania infantum [17] and 48 µM in the series on Leishmania amazonensis. Also, in [10], the CC50 at 72 h was greater than 1000 µM. In addition, the “Ratio CC50/IC50” value is given as greater than 17 in series [11] and greater than 25 in series [12]. The compound also had an LD50 in series [13] of 14000 mg/kg. For the same compound, the cytotoxic concentration (CC50) in [14] is greater than 150 µM. Also, the inhibition at 150 µM in the series on Leishmania infantum [15] came out at 85%; in the series on Leishmania donovani [16], 89%. For the same compound, the viability at 72 h, up to 250 µM in series [18] is 100%. The viability at 72 h, 500 µM in [19] amounted to 86.7%. Moreover, the viability at 72 h, 1000 µM in series [20] came out at 62.3%. Moreover, the Activity entry (in the series with Mus musculus [21]; with Mus musculus [22]; in series [24]; with Mus musculus [26]; in the series with Mus musculus [27]; in the series on Mus musculus [28]) was “Non-toxic” throughout. Moreover, the inhibition entry with Leishmania infantum [23] was “inactive”. Moreover, the cytotoxic concentration (CC50) at 24 h in series [25] came out at 452 µM. The inhibition result in the series on Leishmania infantum [29], in the series with Leishmania infantum [30], with Leishmania infantum [31] and with Leishmania infantum [32] was “Active” throughout.
As for `N=C(N)c1ccc(OCCCCCOc2ccc(C(=N)N)cc2)cc1.O=S(=O)(O)CCO`, the IC50 with Leishmania infantum [7] (setting [33]) was 1.5 µM; in the series with Leishmania donovani [8] (setting [34]) it was 0.88 µM. Moreover, the CC50 at 72 h in series [10] worked out at 6.1 µM. In addition, the “Ratio CC50/IC50” value in [11] came out at 4; in [12], 7.

Values taken from ChEMBL document CHEMBL3585262, “(-)-α-Bisabolol, a Promising Oral Compound for the Treatment of Visceral Leishmaniasis” (J Nat Prod, 2015).
